Source: PubChem BioAssay
STAT3 inh-1 – inhibitors of IL-6 induced STAT3 signaling; AID 862; inhibition, % at 5.5 µM; 190,000 compounds, 0.89% hits; U3A cells, IL-6 STAT3-luciferase reporter, luminescence; host cell line lacks STAT1;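 active = inhibition above the mean inhibition across all screened compounds plus 3 SD, cut at about 44% in these data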;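 note: 0% = DMSO only wells and 100% = 100 µM nifuroxazide control wells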
STAT3 act – increases IL-6 driven STAT3 reporter signal; U3A cells, IL-6 STAT3-luciferase reporter, luminescence; 100% = signal with IL-6 EC80 alone; activation (% of control), % at 5.6 µM; 190,000 compounds, 0.91% hits;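 active = activation above the screen-wide mean of compound activation plus 3 SD, cut at about 130% in these data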;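 note: 0% = background luminescence of wells with medium and substrate only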
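system = STAT3-luciferase reporter U3A cells | reagent = IL-6 stimulus at 33 ng/mL final | timing = 1 h compound pre-exposure, 6 h IL-6 stimulation, 37 °C | measured by = luminescence | evaluation = % activation versus median of IL-6-stimulated wells | control set = IL-6-only wells as 100% reference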
HSP90 inh – blocks HSP90-mediated luciferase refolding in reticulocyte lysate; 290,000 compounds, 0.91% hits; Rabbit reticulocyte lysate, luciferase refolding luminescence, 3 h; inhibition, % at 5.6 µM;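 active = inhibition above the screen-wide mean plus 3 SD, computed separately per campaign, cut at about 16% in these data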;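 note: 0% = DMSO wells and 100% = 60 µM geldanamycin wells; inhibitors lower the luminescence because luciferase stays unfolded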
STAT1 inh – reduces IFN-gamma driven STAT1 reporter signal. NIH 3T3 STAT1-luciferase reporter, luminescence. inhibition, % at 5.5 µM. 200,000 compounds, 0.35% hits;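 active = inhibition above a set limit, the mean inhibition across all tested compounds plus 3 SD, cut at about 34% in these data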;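 note: 0% = IFN-gamma with DMSO and 100% = IFN-gamma with 300 µM nifuroxazide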
STAT3 inh-2 – STAT3 inhibition, confirmation assay. shares compounds with STAT3 inh-1. U3A cells, IL-6 STAT3 luciferase reporter, luminescence; cell line lacks STAT1. inhibition, % at 5.7 µM. 1,200 compounds, 45% hits;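 active = inhibition above the hit cutoff computed for the primary STAT3 screen, cut at about 44% in these data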;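 note: 0% = IL-6 plus DMSO and 100% = IL-6 plus nifuroxazide control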
NFkB inh 2 – counter-screen for STAT3 inhibitors: NF-kappaB inhibition; HEK293T NF-kB luciferase reporter, TNF-alpha induced; shares compounds with STAT3 inh-1; 1,200 compounds, 36% hits; inhibition, % at 5.7 µM;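 active = inhibition above the mean of solvent-only control wells plus 3 SD, cutoff set per campaign, cut at about 13% in these data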;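 note: 0% = TNF-alpha with DMSO and 100% = TNF-alpha with MG high control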
STAT1 inh 2 – inhibits STAT1, counter-screen to STAT3 inhibitors; AID 1317; 1,200 compounds, 27% hits; NIH 3T3 STAT1-luciferase reporter, IFN-gamma induced, luminescence; inhibition, % at 5.7 µM; shares compounds with STAT3 inh-1;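 active = inhibition above the mean plus 3 SD of solvent-only control wells, limit set per screening run, cut at about 16% in these data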;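 note: 0% = DMSO with IFN-gamma and 100% = nifuroxazide control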
HSP90 confirm – HSP90 inhibition, confirmation assay | inhibition, % at 5.9 µM | rabbit reticulocyte lysate, luciferase refolding luminescence, 3 h | 2,300 compounds, 64% hits | shares compounds with HSP90 inh | AID 1846; in the data active = inhibition above about 18%;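 note: 0% = vehicle wells and 100% = reference inhibitor wells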
FLuc counter – counter-screen for HSP90 inhibitors: inhibitors of firefly luciferase; shares compounds with HSP90 inh; purified native firefly luciferase, luminescence; inhibition, % at 5.9 µM; AID 1847; 2,300 compounds, 48% hits;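 active = inhibition above the mean inhibition of all tested sample wells plus 3 SD, cut at about 10% in these data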;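 note: 0% = DMSO with luciferase and 100% = wells lacking luciferase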
Target sequence (P08659 whole entry, looked up): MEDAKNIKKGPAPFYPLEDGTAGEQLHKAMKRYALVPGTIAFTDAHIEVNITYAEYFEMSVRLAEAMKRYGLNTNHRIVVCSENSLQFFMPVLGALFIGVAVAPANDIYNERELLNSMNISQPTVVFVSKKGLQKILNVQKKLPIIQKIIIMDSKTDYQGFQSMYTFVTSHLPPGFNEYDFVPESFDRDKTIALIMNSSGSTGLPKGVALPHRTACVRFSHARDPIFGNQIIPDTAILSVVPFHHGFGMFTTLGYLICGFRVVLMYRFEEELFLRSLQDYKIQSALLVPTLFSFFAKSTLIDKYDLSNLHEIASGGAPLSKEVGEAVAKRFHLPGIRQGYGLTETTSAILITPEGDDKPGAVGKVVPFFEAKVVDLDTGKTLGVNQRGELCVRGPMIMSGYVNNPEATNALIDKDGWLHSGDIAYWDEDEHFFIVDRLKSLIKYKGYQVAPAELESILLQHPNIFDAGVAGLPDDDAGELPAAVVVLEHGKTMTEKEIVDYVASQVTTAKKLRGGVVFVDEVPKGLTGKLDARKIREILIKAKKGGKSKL
* = called active by the depositor; nt = no result given. Hits are enriched below; roughly 2% of the tested compounds scored in any of these assays.

SMILES	STAT3 inh-1	STAT3 act	HSP90 inh	STAT1 inh	STAT3 inh-2	NFkB inh 2	STAT1 inh 2	HSP90 confirm	FLuc counter
Cc1cc(NCCCn2ccnc2)n2ncc(-c3ccccc3)c2n1	74*	37	34*	27	21	25*	-57	62*	56*
COc1cc(NS(=O)(=O)c2ccc(C)cc2)c2ncccc2c1	1	105	6	4	nt	nt	nt	nt	nt
COc1ccc(C(=O)Nn2c(SCC(=O)NCc3ccco3)nc3ccccc3c2=O)cc1	67*	48	56*	9	34	24*	-50	65*	65*
COc1ccc(N(Cc2cc3ccc(C)cc3[nH]c2=O)C(=O)c2ccco2)cc1	4	99	-4	-6	nt	nt	nt	nt	nt
CC(C)CN(CCCNC(=O)CN1C(=O)COc2ccc(S(=O)(=O)N3CCCCCC3)cc21)CC(C)C	nt	nt	0	nt	nt	nt	nt	nt	nt
CCn1c(/C=N/Nc2ccc(C(=O)O)cc2)nc2ccccc21	11	93	1	1	nt	nt	nt	nt	nt
COc1cccc(-c2cc(C(=O)Nc3cccc(O)c3)no2)c1	89*	29	18*	0	50*	9	-53	64*	57*
O=C1CC(c2ccc3c(c2)OCO3)Sc2nc3ccccc3n21 (configuration not stated)	52*	57	47*	-22	17	-8	-84	72*	69*
Cc1cc(C(=O)COC(=O)c2ccc[nH]c2=O)c(C)n1-c1ccccc1F	nt	nt	5	nt	nt	nt	nt	nt	nt
COc1ccccc1NC(=O)C1Cc2ccccc2CN1C(=O)c1ccco1 (configuration not stated)	nt	nt	1	nt	nt	nt	nt	nt	nt
CC(C)N1CCC(=NNC(=O)c2cccs2)CC1	nt	nt	-1	nt	nt	nt	nt	nt	nt
Cc1cc(C(=O)CSc2nnc(N)s2)c(C)n1Cc1cccs1	51*	57	28*	-12	36	8	-46	65*	59*
Cc1ccnc(Nc2nc3ccccc3o2)n1	43*	64	22*	13	17	-18	-60	45*	22*
Nc1cc(=O)[nH]c(SCC(=O)c2ccc(F)cc2)n1	nt	nt	3	nt	nt	nt	nt	nt	nt
CC(C)(C)c1ccc(C2C(C#N)=C(N)Oc3n[nH]c(-c4cccnc4)c32)cc1 (configuration not stated)	nt	nt	4	nt	nt	nt	nt	nt	nt
O=C(/C=C/c1ccccc1Cl)Nc1cccc(O)c1	64*	48	23*	32	24	14*	17*	36*	15*
C=CCn1c(C)cc(C(=O)CSc2nc3ccccc3[nH]2)c1C	99*	22	32*	30	61*	15*	-64	62*	63*
O=C(Nc1cccc(O)c1)c1noc2c1CCCCC2	83*	31	60*	9	72*	29*	6	69*	57*
COc1ccc(N(CC(=O)N2CCN(Cc3ccccc3)CC2)S(C)(=O)=O)c(OC)c1	nt	nt	0	nt	nt	nt	nt	nt	nt
Cc1ccc(NC(=O)c2noc3c2CCC3)cc1C	14	95	2	-11	nt	nt	nt	nt	nt
CC(C)OC(=O)c1sc2nc(-c3ccccc3)ccc2c1N	61*	56	44*	-13	17	-23	-163	54*	52*
O=C(c1cccs1)c1ccc(-c2cccs2)s1	61*	54	29*	25	21	-8	-77	61*	53*
Cc1ccc(C2=NN(CCC#N)C(=O)CO2)cc1	nt	nt	2	nt	nt	nt	nt	nt	nt
Cc1csc(NC(=O)c2cc3c(s2)CCCC3)n1	86*	27	35*	24	55*	-1	-62	50*	50*
COc1ccc2nc(NC(=O)c3ccoc3C)sc2c1	63*	50	22*	-3	28	-16	-104	41*	30*
SMILES	STAT3 inh-1	STAT3 act	HSP90 inh	STAT1 inh	STAT3 inh-2	NFkB inh 2	STAT1 inh 2	HSP90 confirm	FLuc counter
S=c1[nH]nc(-c2ccncc2)n1/N=C/c1cccc(Cl)c1	nt	nt	9	nt	nt	nt	nt	nt	nt
O=C(Nc1nc2ccccc2[nH]1)c1ccc(F)cc1	72*	39	35*	-3	34	-7	-74	57*	44*
CNC(=S)NNc1ccccc1[N+](=O)[O-]	-13	117	-3	-6	nt	nt	nt	nt	nt
COc1ccc(-c2cc(C)nc3c(-c4ccccc4)cnn23)cc1	51*	59	21*	-72	-18	-38	-183	45*	28*
Cc1ccc(C(=O)CSc2nnnn2C(C)C)c(C)c1	78*	35	56*	30	49*	22*	-24	79*	72*
N/C(=N\N=C\c1ccc2c(c1)OCO2)c1nonc1N	54*	55	21*	-34	33	-14	-98	54*	37*
Cc1ccc(S(=O)(=O)NCc2ccncc2)cc1C	74*	39	30*	31	76*	26*	17*	-1	-4
O=C(Nc1cccnc1)c1cc(-c2ccc(Cl)cc2Cl)on1	nt	nt	0	nt	nt	nt	nt	nt	nt
COc1cc(C)c(CN2CCC(n3nccc3NC(=O)C3CCOC3)CC2)cc1C (configuration not stated)	nt	nt	-2	nt	nt	nt	nt	nt	nt
Cc1nn(-c2ccc(N3CCOCC3)nn2)c(C)c1CCC(=O)NCc1ccc(F)cc1	nt	nt	-2	nt	nt	nt	nt	nt	nt
CC(=O)Nc1ccccc1OCC(=O)c1cc(C)n(Cc2cccs2)c1C	79*	37	47*	7	84*	27*	-16	69*	-15
O=C(NCCOc1ccccc1)c1ccc2c(c1)OCO2	76*	39	48*	19	39	26*	-20	71*	67*
Cc1csc(SCC(=O)c2cc(C)n(Cc3cccs3)c2C)n1	79*	35	65*	40*	52*	24*	-26	85*	81*
Fc1ccc(-c2nc(-c3cnccn3)no2)c(Cl)c1	nt	nt	5	nt	nt	nt	nt	nt	nt
COc1ccccc1CNC(=O)CSc1nc(-c2ccccc2)cn1N	0	102	6	10	nt	nt	nt	nt	nt
Nc1ccccc1C(=O)NNC1=C(C(=O)C(F)(F)F)CCC1	nt	nt	2	nt	nt	nt	nt	nt	nt
Cn1c(O)c(/C=C2\C=Nc3ccccc32)sc1=Nc1ccc(C(=O)O)cc1	nt	nt	-1	nt	nt	nt	nt	nt	nt
COc1ccc(CCN(C)C(=O)c2ccc(S(=O)(=O)Nc3ccccc3F)cc2)cc1OC	nt	nt	-1	nt	nt	nt	nt	nt	nt
Cc1nnc(NC(=O)c2sc3ccccc3c2Cl)s1	66*	45	18*	24	45*	13*	19*	35*	18*
CCN(CC(=O)Nc1cc(Cl)ccc1C)C(=O)CCS(=O)(=O)c1ccc(Cl)cc1	nt	nt	0	nt	nt	nt	nt	nt	nt
O=C(Nc1nc2ccccc2[nH]1)c1cc(F)cc(F)c1	nt	nt	7	nt	nt	nt	nt	nt	nt
COc1cccc(N2CCN(c3ccc([N+](=O)[O-])cn3)CC2)c1	nt	nt	12	nt	nt	nt	nt	nt	nt
CCOc1ccc2nc(-c3ccccc3)[nH]c2c1	50*	59	19*	-43	22	-17	-110	21*	13*
